Source: ChEMBL document CHEMBL1122741, “Substituted 5,6-dihydrofuro[3,2-f]-1,2-benzisoxazole-6-carboxylic acids: high-ceiling diuretics with uricosuric activity” (J Med Chem, 1984)
The source made the active and inactive calls. The calls are words filed in the database; no cut-off is given here.

These compounds were tested on Canis familiaris (assay: ED5(natriuretic potency) is the oral dose(mg/kg) required to produce an excretion of 5 milliequivalents of Na+per kilogram during 0-6 hr in female dogs (Highest dose tested was 30 mg/kg); Inactive). Settings: Canis lupus familiaris.
Format: functional, organism-based
Set-up: dose 30 mg/kg
Summary of the method: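 Female dogs, conscious, one oral dose per dog per experiment. Urine collected and centrifuged; venous plasma drawn at each collection time. Samples assayed for Na+, K+, Cl-, urate and glucose by standard methods. Cumulative Na+ output expressed as mequiv/kg over 6 h, at least two dogs/dose. ED5 read from regression of Na+ excretion against log dose.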
For O=C(O)C1Cc2cc3c(-c4ccccc4F)noc3c(Cl)c2O1 (stereo in doubt; 30), the ED5 was “inactive”.

Each compound was assayed on Mus musculus (assay: ED6 (natriuretic potency) is the oral dose(mg/kg) required to produce an excretion of 6 milliequivalents of Na+per kilogram during 0-4 hr in male mice (Highest dose tested was 50 mg/kg)). Settings: not given.
Format: functional
Summary of the method: (§1)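 Male mice, 16-30 g, fed ad libitum beforehand. Compound in 0.2% hydroxypropylmethylcellulose given po at 10 mL/kg, then 0.9% saline po at 3% of body weight. Five mice pooled per metabolism cage, four cages per dose. Combined urine collected 0-4 h and assayed for Na+, K+, Cl-, uric acid as mequiv/kg per cage. ED6 from regression of Na+ against log dose.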
O=C(O)C1Cc2cc3c(-c4ccc(F)cc4)noc3c(Cl)c2O1 (stereo not drawn) gave an ED6 of 66 mg/kg.
For O=C(O)C1Cc2cc3c(-c4ccccc4F)noc3cc2O1 (stereo not drawn), the ED6 was 100 mg/kg.
For Cc1ccccc1-c1noc2c(Cl)c3c(cc12)CC(C(=O)O)O3 (stereo not drawn), the ED6 was 8.4 mg/kg.
NC(=O)C1Cc2cc3c(-c4ccccc4F)noc3c(Cl)c2O1 (stereo not drawn) showed an ED6 of 39 mg/kg.
Compound O=C(O)C1Cc2cc3c(-c4ccccc4F)noc3c(Br)c2O1 (stereo not drawn) has an ED6 of 9.9 mg/kg.

Each compound was assayed on Mus musculus (assay: ED6 (natriuretic potency) is the oral dose(mg/kg) required to produce an excretion of 6 milliequivalents of Na+per kilogram during 0-4 hr in male mice (Highest dose tested was 50 mg/kg); Inactive). Settings: not given.
Format: functional, organism-based
Set-up: dose 50 mg/kg
Summary of the method: as §1
In the case of O=C(O)C1Cc2cc3c(-c4ccccc4Cl)noc3c(Cl)c2O1 (stereo not drawn), the ED6 was “inactive”.
For O=C(O)C1Cc2cc3c(-c4cccs4)noc3c(Cl)c2O1 (stereo not drawn), the ED6 was “inactive”.
For COc1c2c(cc3c(-c4ccccc4F)noc13)CC(C(=O)O)O2 (stereo not drawn), the ED6 was “inactive”.
O=C(O)C1Cc2cc3c(-c4cccc(F)c4)noc3c(Cl)c2O1 (stereo not drawn) was tested, and the ED6 was “inactive”.
In the case of Cc1noc2c(Cl)c3c(cc12)CC(C(=O)O)O3 (stereo not drawn), the ED6 was “inactive”.
For O=C(O)C1Cc2cc3c(-c4ccc(O)cc4)noc3c(Cl)c2O1 (stereo not drawn), the ED6 was “inactive”.
CCOC(=O)C1Cc2cc3c(-c4ccccc4F)noc3c(Cl)c2O1 (stereo not drawn) was tested, and the ED6 was “inactive”.
N#CC1Cc2cc3c(-c4ccccc4F)noc3c(Cl)c2O1 (stereo not drawn) was tested, and the ED6 was “inactive”.
O=C(O)C1Cc2cc3c(-c4ccccc4F)noc3c(Cl)c2O1 (stereo in doubt; 30) was tested, and the ED6 was “inactive”.

The compounds below were run on Rattus norvegicus (assay: ED2(natriuretic potency) is the oral dose(mg/kg) required to produce an excretion of 2 milliequivalents of Na+per kilogram during 0-4 hr in female rats (Highest dose tested was 100 mg/kg)). Settings: not given.
Format: functional
Summary of the method: (§2)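 Female Sprague-Dawley rats, 175-225 g, on sucrose and water for 18 h, given 5 mg DOCA sc 2 h before dosing. Compound in 0.2% methylcellulose given by gavage at 2 mL/kg, then a 30 mL/kg load of 0.34% NaCl/0.69% KCl. Individual metabolism cages, urine collected 0-4 h for Na+, K+, Cl-. Two-stage two-dose screen at 2 rats/dose, then at least four doses at 4 rats/dose. ED2 taken from regression of Na+ excretion against log dose.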
O=C(O)C1Cc2cc3c(-c4ccccc4Cl)noc3c(Cl)c2O1 (stereo not drawn) was tested, and the ED2 was 22.5 mg/kg.
O=C(O)C1Cc2cc3c(-c4cccs4)noc3c(Cl)c2O1 (stereo not drawn) gave an ED2 of over 100 mg/kg.
O=C(O)C1Cc2cc3c(-c4ccc(F)cc4)noc3c(Cl)c2O1 (stereo not drawn) was tested, and the ED2 was 7.3 mg/kg.
Compound COc1c2c(cc3c(-c4ccccc4F)noc13)CC(C(=O)O)O2 (stereo not drawn) has an ED2 of 210 mg/kg.
Cc1ccccc1-c1noc2c(Cl)c3c(cc12)CC(C(=O)O)O3 (stereo not drawn) gave an ED2 of 14.3 mg/kg.
O=C(O)C1Cc2cc3c(-c4cccc(F)c4)noc3c(Cl)c2O1 (stereo not drawn) gave an ED2 of 63 mg/kg.
For Cc1noc2c(Cl)c3c(cc12)CC(C(=O)O)O3 (stereo not drawn), the ED2 was 40 mg/kg.
O=C(O)C1Cc2cc3c(-c4ccc(O)cc4)noc3c(Cl)c2O1 (stereo not drawn) was tested, and the ED2 was 190 mg/kg.
For O=C(O)C1Cc2cc3c(-c4ccccc4F)noc3c(Br)c2O1 (stereo not drawn), the ED2 was 117.5 mg/kg.

What follows are compounds tested on Rattus norvegicus (assay: ED2(natriuretic potency) is the oral dose(mg/kg) required to produce an excretion of 2 milliequivalents of Na+per kilogram during 0-4 hr in female rats (Highest dose tested was 100 mg/kg); Inactive). Settings: not given.
Format: functional, organism-based
Set-up: dose 100 mg/kg
Summary of the method: as §2
With O=C(O)C1Cc2cc3c(-c4ccccc4F)noc3cc2O1 (stereo not drawn) the ED2 was “inactive”.
In the case of NC(=O)C1Cc2cc3c(-c4ccccc4F)noc3c(Cl)c2O1 (stereo not drawn), the ED2 was “inactive”.
With CCOC(=O)C1Cc2cc3c(-c4ccccc4F)noc3c(Cl)c2O1 (stereo not drawn) the ED2 was “inactive”.
With N#CC1Cc2cc3c(-c4ccccc4F)noc3c(Cl)c2O1 (stereo not drawn) the ED2 was “inactive”.
